# Columns and labels:
# [1] = Biodistribution after day 6 in mouse heart; type: ADME, organism-based
# Summary of the method: (§1)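 Female outbred CD-1 nude mice (18-20 g) bearing subcutaneous human pancreatic adenocarcinoma UB 290896 (2 × 2 mm pieces, right flank; used at tumor diameter 4.5-5.5 mm). Aqueous solution (∼1 mmol L-1) given subcutaneously at 15 µmol kg-1 per day for 3 days. Mice killed 1, 3, 6 or 9 days after the last injection. Five mice per time point, plus 5 noninjected controls.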
# [2] = Biodistribution after day 3 in mouse liver; type: ADME, organism-based; summary of the method: as §1
# [3] = Biodistribution after day 3 in mouse tumor; type: ADME, organism-based; summary of the method: as §1
# [4] = Biodistribution after day 6 in mouse tumor; type: ADME, organism-based; summary of the method: as §1
# [5] = Biodistribution after day 1 in mouse spleen; type: ADME, organism-based; summary of the method: as §1
# [6] = Biodistribution after day 3 in mouse lung; type: ADME, organism-based; summary of the method: as §1
# [7] = Biodistribution after day 3 in mouse kidney; type: ADME, organism-based; summary of the method: as §1
# [8] = Biodistribution after day 1 in mouse liver; type: ADME, organism-based; summary of the method: as §1
# [9] = Biodistribution after day 6 in mouse kidney; type: ADME, organism-based; summary of the method: as §1
# [10] = Biodistribution after day 6 in mouse brain; type: ADME, organism-based; summary of the method: as §1
# [11] = Biodistribution after day 6 in mouse lung; type: ADME, organism-based; summary of the method: as §1
# [12] = Biodistribution after day 6 in mouse blood; type: ADME, organism-based; summary of the method: as §1
# [13] = Biodistribution after day 1 in mouse brain; type: ADME, organism-based; summary of the method: as §1
# [14] = Biodistribution after day 3 in mouse muscle; type: ADME, organism-based, Muscle tissue; summary of the method: as §1
# [15] = Biodistribution after day 6 in mouse spleen; type: ADME, organism-based; summary of the method: as §1
# [16] = Biodistribution after day 6 in mouse muscle; type: ADME, organism-based, Muscle tissue; summary of the method: as §1
# [17] = Biodistribution after day 3 in mouse heart; type: ADME, organism-based; summary of the method: as §1
# [18] = Biodistribution after day 6 in mouse liver; type: ADME, organism-based; summary of the method: as §1
# [19] = Biodistribution after day 1 in mouse muscle; type: ADME, organism-based, Muscle tissue; summary of the method: as §1
# [20] = Biodistribution after day 1 in mouse kidney; type: ADME, organism-based; summary of the method: as §1
# [21] = Biodistribution after day 1 in mouse blood; type: ADME, organism-based; summary of the method: as §1
# [22] = Biodistribution after day 3 in mouse spleen; type: ADME, organism-based; summary of the method: as §1
# [23] = Biodistribution after day 1 in mouse tumor; type: ADME, organism-based; summary of the method: as §1
# [24] = Biodistribution after day 3 in mouse brain; type: ADME, organism-based; summary of the method: as §1
# [25] = Biodistribution after day 1 in mouse lung; type: ADME, organism-based; summary of the method: as §1
# [26] = Biodistribution after day 1 in mouse heart; type: ADME, organism-based; summary of the method: as §1
# [27] = Biodistribution after day 3 in mouse blood; type: ADME, organism-based; summary of the method: as §1
# [28] = Biodistribution after day 9 in mouse blood; type: ADME, organism-based; summary of the method: as §1
# [29] = Biodistribution after day 9 in mouse muscle; type: ADME, organism-based, Muscle tissue; summary of the method: as §1
# [30] = Biodistribution after day 9 in mouse kidney; type: ADME, organism-based; summary of the method: as §1
# [31] = Biodistribution after day 9 in mouse liver; type: ADME, organism-based; summary of the method: as §1
# [32] = Biodistribution after day 9 in mouse heart; type: ADME, organism-based; summary of the method: as §1
# [33] = Biodistribution after day 9 in mouse tumor; type: ADME, organism-based; summary of the method: as §1
# [34] = Biodistribution after day 9 in mouse brain; type: ADME, organism-based; summary of the method: as §1
# [35] = Biodistribution after day 9 in mouse spleen; type: ADME, organism-based; summary of the method: as §1
# [36] = Biodistribution after day 9 in mouse lung; type: ADME, organism-based; summary of the method: as §1
SMILES,concentration at 6 day [1],concentration at 3 day [2],concentration at 3 day [3],concentration at 6 day [4],concentration at 1 day [5],concentration at 3 day [6],concentration at 3 day [7],concentration at 1 day [8],concentration at 6 day [9],concentration at 6 day [10],concentration at 6 day [11],concentration at 6 day [12],concentration at 1 day [13],concentration at 3 day [14],concentration at 6 day [15],concentration at 6 day [16],concentration at 3 day [17],concentration at 6 day [18],concentration at 1 day [19],concentration at 1 day [20],also measured
CCc1c(CC)c2cc3nc(cc4[nH]c(c(C)c4CC)c4[nH]c(cc5nc(cc1[nH]2)C(CCC(=O)NCCN(CCN)CCN)=C5C)c(CC)c4C)C(C)=C3CCC(=O)NCCN(CCN)CCN,5200 ng/g,13000 ng/g,89000 ng/g,49000 ng/g,4100 ng/g,13000 ng/g,5700 ng/g,1030 ng/g,1700 ng/g,160 ng/g,3200 ng/g,1170 ng/g,870 ng/g,36000 ng/g,3900 ng/g,22000 ng/g,10700 ng/g,10000 ng/g,3600 ng/g,2800 ng/g,concentration at 1 day [21]: 950 ng/g; concentration at 3 day [22]: 8000 ng/g; concentration at 1 day [23]: 58000 ng/g; concentration at 3 day [24]: 400 ng/g; concentration at 1 day [25]: 2500 ng/g; concentration at 1 day [26]: 3100 ng/g; concentration at 3 day [27]: 3400 ng/g
CCc1c(CC)c2cc3nc(cc4[nH]c(c(C)c4CC)c4[nH]c(cc5nc(cc1[nH]2)C(CCC(=O)NC1C(O)OC(CO)C(O)C1O)=C5C)c(CC)c4C)C(C)=C3CCC(=O)NC1C(O)OC(CO)C(O)C1O (stereo not given),6400 ng/g,430 ng/g,66000 ng/g,330000 ng/g,3600 ng/g,8000 ng/g,1900 ng/g,290 ng/g,1500 ng/g,750 ng/g,6000 ng/g,2200 ng/g,550 ng/g,21000 ng/g,8000 ng/g,17000 ng/g,9000 ng/g,370 ng/g,8000 ng/g,1100 ng/g,concentration at 9 day [28]: 1500 ng/g; concentration at 9 day [29]: 11000 ng/g; concentration at 9 day [30]: 2800 ng/g; concentration at 9 day [31]: 470 ng/g; concentration at 9 day [32]: 6000 ng/g; concentration at 9 day [33]: 23000 ng/g; concentration at 9 day [34]: 520 ng/g; concentration at 1 day [21]: 1440 ng/g; concentration at 3 day [22]: 7800 ng/g; concentration at 1 day [23]: 32000 ng/g; concentration at 9 day [35]: 9700 ng/g; concentration at 3 day [24]: 770 ng/g; concentration at 1 day [25]: 4900 ng/g; concentration at 9 day [36]: 8000 ng/g; concentration at 1 day [26]: 5400 ng/g; concentration at 3 day [27]: 2000 ng/g
CCc1c(CC)c2cc3nc(cc4[nH]c(c(C)c4CC)c4[nH]c(cc5nc(cc1[nH]2)C(CCC(=O)N(CCO)CCO)=C5C)c(CC)c4C)C(C)=C3CCC(=O)N(CCO)CCO [SAPPHYRIN],760 ng/g,1500 ng/g,220000 ng/g,130000 ng/g,1290 ng/g,710 ng/g,330 ng/g,1420 ng/g,460 ng/g,290 ng/g,710 ng/g,500 ng/g,240 ng/g,760 ng/g,960 ng/g,710 ng/g,960 ng/g,1200 ng/g,1020 ng/g,440 ng/g,concentration at 1 day [21]: 500 ng/g; concentration at 3 day [22]: 1390 ng/g; concentration at 1 day [23]: 109000 ng/g; concentration at 3 day [24]: 270 ng/g; concentration at 1 day [25]: 480 ng/g; concentration at 1 day [26]: 950 ng/g; concentration at 3 day [27]: 900 ng/g
C=CC1=C(C)c2cc3nc(cc4[nH]c(cc5[nH]c(cc1n2)c(C)c5CCC(=O)NC1C(O)OC(CO)C(O)C1O)c(CCC(=O)NC1C(O)OC(CO)C(O)C1O)c4C)C(C=C)=C3C (stereo not given) [PORPHYRIN],1700 ng/g,800 ng/g,131000 ng/g,260000 ng/g,22000 ng/g,1700 ng/g,3100 ng/g,1100 ng/g,4300 ng/g,320 ng/g,1400 ng/g,980 ng/g,420 ng/g,4200 ng/g,12000 ng/g,5100 ng/g,1450 ng/g,1320 ng/g,3500 ng/g,700 ng/g,concentration at 9 day [28]: 800 ng/g; concentration at 9 day [29]: 3600 ng/g; concentration at 9 day [30]: 510 ng/g; concentration at 9 day [31]: 960 ng/g; concentration at 9 day [32]: 2400 ng/g; concentration at 9 day [33]: 37000 ng/g; concentration at 9 day [34]: 370 ng/g; concentration at 1 day [21]: 1090 ng/g; concentration at 3 day [22]: 16000 ng/g; concentration at 1 day [23]: 34000 ng/g; concentration at 9 day [35]: 9000 ng/g; concentration at 3 day [24]: 410 ng/g; concentration at 1 day [25]: 2000 ng/g; concentration at 9 day [36]: 2300 ng/g; concentration at 1 day [26]: 2700 ng/g; concentration at 3 day [27]: 900 ng/g

# More lines, main results first:
concentration at 6 day [1],concentration at 3 day [2],concentration at 3 day [3],concentration at 6 day [4],concentration at 1 day [5],concentration at 3 day [6],concentration at 3 day [7],concentration at 1 day [8],concentration at 6 day [9],concentration at 6 day [10],concentration at 6 day [11],concentration at 6 day [12],concentration at 1 day [13],concentration at 3 day [14],concentration at 6 day [15],concentration at 6 day [16],concentration at 3 day [17],concentration at 6 day [18],concentration at 1 day [19],concentration at 1 day [20],SMILES,also measured
4800 ng/g,61000 ng/g,130000 ng/g,180000 ng/g,4600 ng/g,11000 ng/g,59000 ng/g,14000 ng/g,52000 ng/g,4300 ng/g,19000 ng/g,3400 ng/g,2700 ng/g,9300 ng/g,14000 ng/g,3400 ng/g,7800 ng/g,16000 ng/g,10000 ng/g,3100 ng/g,CCc1c(CC)c2cc3nc(cc4[nH]c(c(C)c4CC)c4[nH]c(cc5nc(cc1[nH]2)C(CCC(=O)NCCOCCOCCO)=C5C)c(CC)c4C)C(C)=C3CCC(=O)NCCOCCOCCO,concentration at 1 day [21]: 7000 ng/g; concentration at 3 day [22]: 11000 ng/g; concentration at 1 day [23]: 22000 ng/g; concentration at 3 day [24]: 4300 ng/g; concentration at 1 day [25]: 13000 ng/g; concentration at 1 day [26]: 8000 ng/g; concentration at 3 day [27]: 9300 ng/g
9200 ng/g,25000 ng/g,114000 ng/g,51000 ng/g,1300 ng/g,19000 ng/g,6800 ng/g,210 ng/g,3800 ng/g,2400 ng/g,7000 ng/g,2450 ng/g,500 ng/g,29000 ng/g,3300 ng/g,45000 ng/g,15500 ng/g,4200 ng/g,1900 ng/g,640 ng/g,CCC1=C(CC)c2cc3[nH]c(cc4[nH]c(c(C)c4CC)c4[nH]c(cc5nc(cc1n2)C(CCC(=O)NCCOCCOCCN)=C5C)c(CC)c4C)c(C)c3CCC(=O)NCCOCCOCCN,concentration at 1 day [21]: 1690 ng/g; concentration at 3 day [22]: 11000 ng/g; concentration at 1 day [23]: 4200 ng/g; concentration at 3 day [24]: 5000 ng/g; concentration at 1 day [25]: 1700 ng/g; concentration at 1 day [26]: 2000 ng/g; concentration at 3 day [27]: 3020 ng/g

# Reference: ChEMBL document CHEMBL1135601, “Synthesis and biolocalization of water-soluble sapphyrins” (J Med Chem, 2002)
